Test results as given in ChEMBL document CHEMBL1671641, “1,5-benzodiazepines, a novel class of hepatitis C virus polymerase nonnucleoside inhibitors” (Antimicrob Agents Chemother, 2008).

Columns and labels:
Hepatitis C virus [1] = experiment: Antiviral activity against Hepatitis C virus 1b infected in human HuH7 cells assessed as inhibition of viral replication after 3 days by luciferase reporter assay; type: functional, organism-based, Hepacivirus hominis, genotype 1b, Huh-7; details: huh-7
How it was run: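 HCV 1b subgenomic luciferase reporter replicon (clone ET) cells, 2,500 per well, were exposed to a nine-point 1/4 dilution series for 3 days. Replication was read as luciferase activity. Values are means ± SD from 2 to 23 independent experiments run in quadruplicate.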

MT4 = experiment: Cytotoxicity against LTR-Luc transfected human MT4 cells […] after 3 days by ATPLite assay; type: cell-based; details: mt4, 72 h, 72 h
[2] = Cytotoxicity against CMV-Luc transfected human HuH7 cells after 5 days; type: cell-based, Huh-7; details: huh-7, 120 h, 120 h
Hepatitis C virus [3] = experiment: Inhibition of Hepatitis C virus 1b J4 recombinant NS5B Cdelta 21 RNA dependent RNA polymerase overexpressed in Escherichia coli BL21 (DE3) by RdRp primer-dependent transcription assay; set-up: species or system Hepatitis C virus subtype 1b
Hepatitis C virus [4] = experiment: Inhibition of Hepatitis C virus 1b J4 recombinant NS5B Cdelta 21 RNA dependent RNA polymerase overexpressed in Escherichia coli BL21 (DE3) assessed as [alpha-33P]UTP incorporation by RdRp primer-independent transcription assay; set-up: species or system Hepatitis C virus subtype 1b
How it was run: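 De novo (primer-independent) RdRp assay: 190 nM NS5BΔ21 (1b J4) with 86 nM HCV 3′ UTR template RNA, 0.5 mM each ATP/GTP/CTP, 10 μM UTP plus [α-³³P]UTP, in 20 mM Tris-HCl pH 7.5, 1 mM DTT, 5 mM MgCl₂, 20 mM NaCl. Incubated 2 h at room temperature, stopped with EDTA/tRNA, TCA-precipitated on filters, and scintillation-counted. Quadruplicate.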

Hepatitis C virus [5] = experiment: Non competitive inhibition of Hepatitis C virus 1b J4 recombinant NS5B Cdelta 21 RNA dependent RNA polymerase overexpressed in Escherichia coli BL21 (DE3) in presence of radiolabeled 20 nM GTP; set-up: species or system Hepatitis C virus subtype 1b
How it was run: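 Primer-dependent RdRp assay using purified C-terminally truncated NS5BΔ21 (genotype 1b J4) expressed in E. coli BL21(DE3). Enzyme was incubated with a poly(rC)/oligo(rG13) template, radiolabeled GTP at 20 nM, and a range of inhibitor concentrations. IC50 was derived by nonlinear regression of the dose-response curves. The run was done once in quadruplicate, reported as means ± SEM.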

Hepatitis C virus [6] = experiment: Non competitive inhibition of Hepatitis C virus 1b J4 recombinant NS5B Cdelta 21 RNA dependent RNA polymerase overexpressed in Escherichia coli BL21 (DE3) in presence of radiolabeled 200 uM GTP
Hepatitis C virus [7] = experiment: Antiviral activity against Hepatitis C virus infected in cells assessed as log reduction in viral RNA level at 800 mg administered BID for 10 days; type: functional, Hepacivirus hominis

| SMILES | EC50 (Hepatitis C virus [1]) | CC50 (MT4) | CC50 [2] | IC50 (Hepatitis C virus [3]) | IC50 (Hepatitis C virus [4]) | IC50 (Hepatitis C virus [5]) | IC50 (Hepatitis C virus [6]) | FC (Hepatitis C virus [7]) |
| --- | --- | --- | --- | --- | --- | --- | --- | --- |
| CC(=O)N1c2ccccc2NC2=C(C(=O)CC(C)(C)C2)C1c1ccc(OCc2ccccc2)c(Cl)c1 (single isomer, unassigned; 4a) | 1900 nM | 16400 nM | > 32000 nM | 1000 nM | 900 nM | 1000 nM | 1300 nM |  |
| CC1CCC(C(=O)N(c2cc(-c3ccccc3)sc2C(=O)[O-])C2CCC(O)CC2)CC1.[Na+] (stereo not drawn) [VCH-759] |  |  |  |  |  |  |  | 2.5 |
